A short description of series [1]: Solubility of the compound in screening media. Format: physicochemical.
The nature of series [2]: Solubility of the compound in DMSO. Format: physicochemical.
A further series deals with Mycobacterium ulcerans. Nature of the series: Antibacterial activity against Mycobacterium ulcerans assessed as bacterial metabolic acativity at 10 ug/ml incubated for 8 days followed by addition of Alamar blue for 3 days by Alamar blue dye based fluorescence analysis. Format: functional. The settings on record: dose 10 µg/ml; time 8 day. In a few lines: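 Tested in triplicate. Remaining metabolic activity (%PC) was calculated as blank-corrected fluorescence of each treated well divided by that of the untreated control.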
On the technique in general: The colour change of resazurin is a common sign of viable cells or microbes.

The source of these data is ChEMBL document CHEMBL4732173, “Easily accessed nitroquinolones exhibiting potent and selective anti-tubercular activity” (Eur J Med Chem, 2021).

Structures are written as SMILES. A value given as a limit tells only on which side of the number the result lay.

Turning to `N#Cc1cccc(Cn2cc(C(=O)NCCOCCO)c(=O)c3cc([N+](=O)[O-])ccc32)c1`, the solubility result in series [1] was “Soluble”; in series [2], “Insoluble”.

As for `N#Cc1cccc(Cn2cc(C(=O)NCCNCCO)c(=O)c3cc([N+](=O)[O-])ccc32)c1`, the solubility entry in series [1] was “Soluble”; in series [2], “Insoluble”. Moreover, in the series with Mycobacterium ulcerans, the Activity is greater than 90%.

As to `O=C(NO)c1cn(Cc2cccc(Cl)c2)c2ccc([N+](=O)[O-])cc2c1=O`, the solubility result in series [1] is on record as “Soluble”; in series [2], “Insoluble”.

With `O=C(NCCNCCO)c1cn(Cc2ccc(F)cc2)c2ccc([N+](=O)[O-])cc2c1=O`, the solubility result in series [1] is reported as “Soluble”; in series [2], “Insoluble”. Also, the Activity in the series with Mycobacterium ulcerans is listed as greater than 90%.

On to `O=C(NCCN1CCOCC1)c1cn(Cc2cccc(Cl)c2)c2ccc([N+](=O)[O-])cc2c1=O`, for which the figures for the solubility entry in series [1] and in series [2] were “Soluble” and “Insoluble”, respectively.

On to `O=C(NCCOCCO)c1cn(Cc2ccc(F)cc2)c2ccc([N+](=O)[O-])cc2c1=O`, for which the solubility result in series [1] was “Soluble”; in series [2] it was “Insoluble”. The Activity in the series with Mycobacterium ulcerans was greater than 90%.

As to `CCOC(=O)c1c[nH]c2c(C(F)(F)F)cc([N+](=O)[O-])cc2c1=O`, the solubility result in series [1] is given as “Soluble”; in series [2], “Insoluble”. In the series on Mycobacterium ulcerans, the Activity is given as greater than 90%.

For `COCCNC(=O)c1cn(Cc2cccc(Cl)c2)c2ccc([N+](=O)[O-])cc2c1=O`, the results for the solubility entry in series [1] and in series [2] were “Soluble” and “Insoluble”, respectively. Further, the Activity in the series on Mycobacterium ulcerans is given as greater than 90%.

With `O=C(NCCNCCO)c1cn(Cc2cccc(F)c2)c2ccc([N+](=O)[O-])cc2c1=O`, the results for the solubility result in series [1] and in series [2] were “Soluble” and “Insoluble”, respectively. In addition, in the series on Mycobacterium ulcerans, the Activity is reported as greater than 90%.

For the compound `O=C(NCCN1CCOCC1)c1cn(Cc2cccc(Br)c2)c2ccc([N+](=O)[O-])cc2c1=O`, the solubility entry in series [1] is “Soluble”; in series [2], “Insoluble”.

As for `N#Cc1cccc(Cn2cc(C(=O)NO)c(=O)c3cc([N+](=O)[O-])ccc32)c1`, the figures for the solubility result in series [1] and in series [2] were “Soluble” and “Insoluble”, respectively.

Take `COCCNC(=O)c1cn(Cc2cccc(C#N)c2)c2ccc([N+](=O)[O-])cc2c1=O`: the solubility result in series [1] is “Soluble”; in series [2], “Insoluble”.

As to `O=C(NO)c1cn(Cc2cccc(F)c2)c2ccc([N+](=O)[O-])cc2c1=O`, the solubility entry is recorded as “Soluble” in series [1] and “Insoluble” in series [2].

Take `O=C(NCCN1CCOCC1)c1cn(Cc2cccc(F)c2)c2ccc([N+](=O)[O-])cc2c1=O`: the solubility result is “Soluble” in series [1] and “Insoluble” in series [2].

On to `N#Cc1cccc(Cn2cc(C(=O)O)c(=O)c3cc([N+](=O)[O-])ccc32)c1`, for which the solubility result is given as “Soluble” in series [1] and “Insoluble” in series [2].

Consider `COCCNC(=O)c1cn(Cc2cccc(F)c2)c2ccc([N+](=O)[O-])cc2c1=O`, for which the solubility entry in series [1] was “Soluble”; in series [2] it was “Insoluble”.

Take `COCCNC(=O)c1cn(Cc2ccc(F)cc2)c2ccc([N+](=O)[O-])cc2c1=O`: the results for the solubility result in series [1] and in series [2] were “Soluble” and “Insoluble”, respectively. Besides, the Activity in the series on Mycobacterium ulcerans is recorded as greater than 90%.

Regarding `O=C(NO)c1cn(Cc2cccc(Br)c2)c2ccc([N+](=O)[O-])cc2c1=O`, the solubility result in series [1] is on record as “Soluble”; in series [2] it was “Insoluble”.

For `O=C(NCCOCCO)c1cn(Cc2cccc(Cl)c2)c2ccc([N+](=O)[O-])cc2c1=O`, the solubility entry is recorded as “Soluble” in series [1] and “Insoluble” in series [2].

As to `O=C(NCCOCCO)c1cn(Cc2cccc(F)c2)c2ccc([N+](=O)[O-])cc2c1=O`, the solubility entry in series [1] is “Soluble”; in series [2], “Insoluble”.

As to `COCCNC(=O)c1cn(Cc2ccc(C#N)cc2)c2ccc([N+](=O)[O-])cc2c1=O`, the solubility entry in series [1] is listed as “Soluble”; in series [2], “Insoluble”.

Turning to `N#Cc1ccc(Cn2cc(C(=O)NCCOCCO)c(=O)c3cc([N+](=O)[O-])ccc32)cc1`, the solubility result in series [1] is listed as “Soluble”; in series [2], “Insoluble”.

Consider `N#Cc1ccc(Cn2cc(C(=O)NCCNCCO)c(=O)c3cc([N+](=O)[O-])ccc32)cc1`, for which the solubility result is reported as “Soluble” in series [1] and “Insoluble” in series [2].
